This passage reports migration and mode of inhibition results from paper PMC4062594 (Nature chemical biology, 2014).

In assay [1] the test system is BT-474 cells. Kind of assay: Cell migration assay. The class given is cell-based. The note with it: HER2-positive, MSI-1436 5 µM.
Assay [2] has as its system MCF10A-NeuNT cells. Kind of assay: Cell migration with PTP1B knock-down and re-expression. The class given is cell-based. In outline: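 MCF10A-NeuNT cells carried doxycycline-inducible control or PTP1B shRNA miRs; doxycycline (500 ng/mL) was added 12 h after seeding and refreshed every 12 h. Cells were transfected 24 h with wild type or L192A/S372P PTP1B, then left untreated or given test compound (1 or 2 μM). Cells were run in Matrigel invasion chambers (8.0 μm pores) for 24–48 h, and migrated cells were Giemsa-stained and counted. Three experiments, in duplicate.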

Assay [3] deals with T1, PTP1B1-405 (Homo sapiens, UniProt P18031).
T1 sequence (P18031 1-405): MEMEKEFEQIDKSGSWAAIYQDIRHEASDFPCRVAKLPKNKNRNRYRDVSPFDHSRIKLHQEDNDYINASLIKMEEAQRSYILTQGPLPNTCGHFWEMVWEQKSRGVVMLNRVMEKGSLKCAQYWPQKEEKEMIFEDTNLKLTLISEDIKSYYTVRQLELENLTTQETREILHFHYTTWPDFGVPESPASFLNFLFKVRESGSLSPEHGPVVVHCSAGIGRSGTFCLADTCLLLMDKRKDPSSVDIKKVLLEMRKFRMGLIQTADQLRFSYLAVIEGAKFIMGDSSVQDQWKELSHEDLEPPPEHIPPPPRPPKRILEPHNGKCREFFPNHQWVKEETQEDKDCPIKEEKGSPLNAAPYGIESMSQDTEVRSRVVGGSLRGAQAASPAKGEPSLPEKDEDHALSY
The experiment in a line: PTP assay with DiFMUP substrate. The class given is biochemical.

Assay [4] deals with SKBR3 cells. The experiment in a line: Cell migration assay. Format: cell-based. The settings on record: HER2-positive, MSI-1436 5 µM.

On to `CC(C)[C@@H](CC[C@@H](C)[C@H]1CC[C@H]2[C@@H]3[C@H](O)C[C@H]4C[C@@H](NCCCNCCCCNCCCN)CC[C@]4(C)[C@H]3CC[C@]12C)OS(=O)(=O)O` [MSI-1436, Trodusquemine], for which the migration result in assay [1] is recorded as “attenuated migration”; in assay [2] (PTP1B knock-down, reconstituted with PTP1B-L192A/S372P, MSI-1436 1 or 2 μM) it was “no longer sensitive”; in assay [2] (PTP1B knock-down, reconstituted with wild type PTP1B, MSI-1436 1 or 2 μM), “remained sensitive to inhibition”; in assay [2] (absence of doxycycline (endogenous PTP1B)) it was “attenuated”; in assay [4], “attenuated migration”. The mode of inhibition entry in assay [3] is reported as “reversible non-competitive inhibitor”.
